Screens: PubChem BioAssay, Johns Hopkins Ion Channel Center
KCNK3 block = human KCNK3 channel inhibition, primary screen; O14649; CHO-KCNK3 thallium flux, FluxOR fluorescence; hits give low values; B-score at 10 µM; 340,000 compounds, 0.84% hits; AID 602410;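 active = B-score under library mean minus 4 SD, starting fluorescence ratio at most library mean plus 5 SD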;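 note: more negative B-score means stronger inhibition of thallium flux through KCNK3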
Kir21 block = blocks the mouse Kir2.1 inward-rectifier potassium channel | P35561 | HEK293-Kir2.1, FluxOR thallium flux fluorescence; hits give low values | B-score at 10 µM | 310,000 compounds, 0.85% hits | AID 1672;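 active = fluorescence ratio B-score at or below minus 3 SD of library scores, with starting-brightness B-score within 2 SD, cut at about -4.2 in these data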;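 note: channel flux triggered by added potassium and thallium sulfate stimulus; B-score of peak minus minimum fluorescence over baseline after thallium stimulus; more negative B-score means stronger Kir2.1 block with less thallium influx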
hERG rescue = hERG (human) protection from proarrhythmic block. Q12809. CHO-hERG, FluxOR thallium flux, dofetilide IC70 present. activation (rescue from dofetilide block), less the hit threshold, % at 10 µM. 310,000 compounds, 0.51% hits;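 active = activation above the mean of controls blocked by dofetilide plus 5 SD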;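 note: thallium influx through hERG after potassium depolarization seen as dye fluorescence rise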
Target sequence (Q12809 whole entry, looked up): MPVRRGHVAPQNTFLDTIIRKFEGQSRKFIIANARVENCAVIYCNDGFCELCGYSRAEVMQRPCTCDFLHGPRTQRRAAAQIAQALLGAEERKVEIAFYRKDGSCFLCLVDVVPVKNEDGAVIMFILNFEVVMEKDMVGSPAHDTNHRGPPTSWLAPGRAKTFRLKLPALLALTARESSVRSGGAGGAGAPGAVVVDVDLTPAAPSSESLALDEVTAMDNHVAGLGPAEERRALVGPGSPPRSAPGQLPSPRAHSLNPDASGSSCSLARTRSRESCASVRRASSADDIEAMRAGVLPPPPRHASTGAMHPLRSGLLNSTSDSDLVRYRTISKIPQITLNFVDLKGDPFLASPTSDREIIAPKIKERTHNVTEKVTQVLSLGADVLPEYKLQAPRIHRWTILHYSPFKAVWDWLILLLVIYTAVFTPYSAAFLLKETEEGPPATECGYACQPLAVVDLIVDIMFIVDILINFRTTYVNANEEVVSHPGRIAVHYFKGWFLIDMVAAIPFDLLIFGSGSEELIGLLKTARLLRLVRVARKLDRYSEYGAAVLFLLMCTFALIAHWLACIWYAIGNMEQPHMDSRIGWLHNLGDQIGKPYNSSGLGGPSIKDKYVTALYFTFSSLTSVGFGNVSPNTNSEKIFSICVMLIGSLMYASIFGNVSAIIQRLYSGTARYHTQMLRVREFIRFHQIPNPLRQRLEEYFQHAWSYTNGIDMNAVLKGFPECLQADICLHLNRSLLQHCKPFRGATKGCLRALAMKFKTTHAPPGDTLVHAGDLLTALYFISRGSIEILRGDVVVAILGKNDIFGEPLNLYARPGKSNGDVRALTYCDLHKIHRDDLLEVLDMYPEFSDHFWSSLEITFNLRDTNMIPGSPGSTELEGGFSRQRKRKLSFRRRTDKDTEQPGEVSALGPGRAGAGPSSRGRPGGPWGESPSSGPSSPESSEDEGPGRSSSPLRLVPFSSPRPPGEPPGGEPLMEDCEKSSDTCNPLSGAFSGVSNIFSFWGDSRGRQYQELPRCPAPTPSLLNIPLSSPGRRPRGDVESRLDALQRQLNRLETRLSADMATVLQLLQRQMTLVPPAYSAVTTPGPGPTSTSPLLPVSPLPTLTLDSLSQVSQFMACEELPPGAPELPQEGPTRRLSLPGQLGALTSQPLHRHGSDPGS
KCNQ1 inh = inhibitors of human KCNQ1 potassium channel; CHO-K1 KCNQ1, FluxOR thallium flux fluorescence; hits give high values; B-score at 10 µM; 310,000 compounds, 1.3% hits;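 active = compounds whose thallium flux B-score, printed positive for inhibition, exceeds three library SD while starting fluorescence stays within three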;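 note: channel opened by potassium depolarization with thallium stimulus after 20 min compound exposure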
KCNQ1 act = potentiators or activators of human KCNQ1 potassium channel. B-score at 10 µM. P51787. CHO-K1 KCNQ1, thallium flux FluxOR fluorescence; hits give high values. 310,000 compounds, 0.35% hits. AID 2648;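 active = fluorescence ratio B-score, a plate-corrected score, at least three library SD, with initial intensity B-score within 5 SD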
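assay system = CHO-K1 cells stably expressing KCNQ1 | medium = assay buffer, equal DMSO in all wells | timing = 37 °C overnight plating, 90-min dark dye load, 20-min compound pretreatment | measured by = kinetic FluxOR thallium fluorescence, 10-s 1-Hz baseline, 110-s post-stimulus read | measure = fluorescence change relative to baseline, converted to B score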
KCNK9 block = human KCNK9 channel inhibition; 310,000 compounds, 1.2% hits; B-score at 10 µM; AID 488922; Q9NPC2; HEK293 KCNK9, FluxOR thallium flux fluorescence; hits give low values;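 active = ratio B-score over 3 SD below the library mean, with starting fluorescence within 5 SD of its mean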;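 note: negative B-score means less thallium flux so channel inhibition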
Each line names hits and unclear results; the compound was inactive in the other large screens. A selection: hits, their analogues and other compounds. The true share with any hit is near 3.7%.

Cc1cc(N/N=C/c2cccc(Cl)c2)nc(-n2nc(C)cc2C)n1	KCNK9 block -8.02
Cc1ccc(C(=O)N/C(=C\c2ccc(-c3ccc(Cl)cc3)o2)C(=O)NCCCN(C)C)cc1	Kir21 block -5.3
CC1CN(c2ccc([N+](=O)[O-])c(NCCOc3ccc(Cl)cc3)c2)CC(C)N1 (centres undefined)	Kir21 block -8, KCNQ1 inh 9
CCCCOc1ccccc1N	hERG rescue 5.9
O=c1c2ccccc2c(C=NCc2ccccn2)c(O)n1-c1ccccc1Cl	hERG rescue 8.0
COc1ccc(-c2c(-c3cc(OC)cc(OC)c3)n(C)c3ccc(-c4ccc(OC)nc4)cc23)cc1	none (no result: Kir21 block, hERG rescue, KCNQ1 inh, KCNQ1 act, KCNK9 block)
CCOC(=O)c1ccc(Oc2cc(C)nc(SC)n2)cc1	hERG rescue 5.5
CO/N=C/c1ccc(N2CCN(C(=O)c3ccc(Cl)cc3Cl)CC2)c([N+](=O)[O-])c1	KCNQ1 inh 7
CCOC(=O)/C(C)=N/NC(=O)c1ccc([N+](=O)[O-])cc1	hERG rescue 10.5, KCNQ1 act 11
O=C(C1CCCN(Cc2ccccc2Cl)C1)N1CCCCC1 (centres undefined)	none
Clc1ccc(C(c2ccccc2Cl)C(Cl)Cl)cc1 (centres undefined)	KCNK3 block -8.9 (no result: Kir21 block, hERG rescue, KCNQ1 inh, KCNQ1 act, KCNK9 block)
Clc1cccc(CNCCNCc2cccc(Cl)c2)c1	Kir21 block -4.3
Cc1ccc(Cn2ccc(NC(=O)c3cc(-c4ccc(Cl)cc4)on3)n2)cc1	none
Cc1noc(C)c1COC(=O)[C@H](C)NS(=O)(=O)c1ccc(Cl)c(Cl)c1	Kir21 block -5.2
Cc1ccc(NS(=O)(=O)c2ccc3c(c2)C(=O)c2ccccc2C3=O)c(C)c1	none (no result: Kir21 block, hERG rescue, KCNQ1 inh, KCNQ1 act, KCNK9 block)
Cc1ccc(N/C(N)=N/c2nc3c(c(=O)[nH]2)CCCC3)c(C)c1	none
Cc1onc(-c2c(Cl)cccc2Cl)c1C(O)c1ccccc1 (centres undefined)	none
OC(CNCc1ccccc1F)(c1ccc(F)cc1)c1ccc(F)cc1	KCNK9 block -7.03
O=C(CN1CCCCC1)Nc1ccccc1Oc1ccccc1	Kir21 block -5.56
O=C(CCC1CCCCC1)NCCN1C2=NC[C@H](Cc3ccccc3)N2C[C@H]1Cc1ccc(O)cc1	none
CCCCC/C=N\NC(=O)Cc1ccc([N+](=O)[O-])cc1	KCNQ1 act 7
CCCCn1c(=O)c(C(=O)N/N=C/c2ccc(F)cc2)c(O)c2ccccc21	none (no result: KCNK3 block)
O=C(NNc1c2ccccc2nc2ccccc12)c1cccc(O)c1	none
COc1ccc(-c2nc(-c3ccccc3)c(-c3cc([N+](=O)[O-])ccc3C)[nH]2)cc1O	KCNQ1 inh 7, KCNK9 block -10
Cc1cc(C)c(CN2CCCC(CNC(=O)c3ccc(F)cc3)C2)c(-n2cccn2)c1 (centres undefined)	none
N#CCC(=O)N/N=C/c1c2ccccc2cc2ccccc12	none
Fc1ccc(-n2cc(-c3ccccc3)c3c(NN4CCOCC4)ncnc32)cc1	none
CC(=O)Nc1ccc(N2N=C(C)C(N=Nc3ccccc3)C2=O)cc1 (centres undefined)	none
COc1ccc(C(=O)NNC(=O)C(=O)Nc2cccc3ccccc23)cc1	hERG rescue 31, KCNQ1 act 34
Cc1nc(Sc2nnnn2-c2ccccc2)c(C#N)c(C)c1C	Kir21 block -4.87
CCC(C(=O)c1ccc(O)cc1)c1ccccc1 (centres undefined)	Kir21 block -5.04
CCc1ccc(/C=C2\Oc3cc(OS(C)(=O)=O)ccc3C2=O)cc1	none
c1ccc(CSc2ccc(-c3cccnc3)nn2)nc1	none
N#Cc1cnn2ccn(C3OC(CO)C(O)C3O)c12 (centres undefined)	none
CCN(c1ccccc1)S(=O)(=O)c1ccc(C(=O)NCC2(N(C)C)CCCCC2)cc1	none (no result: Kir21 block, hERG rescue, KCNQ1 inh, KCNQ1 act, KCNK9 block)
CC1=C(C)/C(=N\OS(=O)(=O)c2ccccc2)C=CC1=O	Kir21 block -11.1
CCn1cc(C(=O)N[C@H](C(=O)NCCCn2ccnc2)C(C)C)c(=O)c2cc3c(cc21)OCO3	none
Cn1c(SCC(=O)NCCc2ccccc2)ncc(C(=O)Nc2ccccc2)c1=O	none
COc1ccc2cc(C(=O)N3CCCC(Nc4ccc(F)cc4)C3)n(C)c2c1 (centres undefined)	Kir21 block -4.91
Cc1cn(CC(=O)NCCCN2CCCC2=O)c(=O)[nH]c1=O	none (no result: Kir21 block, hERG rescue, KCNQ1 inh, KCNQ1 act, KCNK9 block)
